FXIa inh 1536 = human FXIa protease inhibitors, primary screen, biochemical, 1536-well; Coagulation factor XI (Homo sapiens), P03951; purified FXIa, Boc-Glu-Ala-Arg-AMC fluorogenic substrate; inhibition, % at 5 µM; 220,000 tested, 0.14% active; AID 798, 2007;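 active = inhibition of at least 40%; inactive = inhibition below 40%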;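 note: fluorescence of freed AMC excited at 355 nm; 0% = enzyme without compound and 100% = no enzyme blank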
m-calpain inh = inhibitors of pig calpain II, primary screen, biochemical, fluorogenic peptide substrate, 1536-well; purified calpain II, 30 min; inhibition, % at 16 µM; 220,000 tested, 0.37% active; AID 1236, 2008;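 active = inhibition above about 50%, limit read from the data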
Thrombin inh = human alpha-thrombin inhibitors, primary screen, counter-screen for coagulation protease inhibitor project, biochemical, 1536-well, fluorogenic AMC substrate | Prothrombin (Homo sapiens), P00734 | Boc-VPR-AMC fluorogenic substrate cleavage | inhibition, % at 5 µM | 220,000 tested, 0.26% active | AID 1046, 2008;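 active = inhibition at or above 40%; inactive = inhibition below 40%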;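 note: 0% = enzyme with no compound and 100% = wells without enzyme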
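Test system: human alpha-thrombin; medium: pH 7.5 Tris-saline with Tween 20; times: reaction at room temperature; signal: AMC fluorescence at 355 nm excitation and 460 nm emission; also added: Boc-VPR-AMC substrate, 15 µM final; dosing: one concentration per compound, 5 µM, with 0.2% DMSO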
KLK5 inh = human KLK5 protease inhibitors, primary screen, biochemical, 1536-well; Kallikrein-5 (Homo sapiens), Q9Y337; recombinant hK5, fluorogenic AMC substrate cleavage; inhibition, % at 5 µM; 210,000 tested, 0.59% active; AID 873, 2007;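 active = inhibition of 40% or more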;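 note: 0% = enzyme controls without compound and 100% = no-enzyme blanks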
Target sequence (Q9Y337 67-293 limits assumed): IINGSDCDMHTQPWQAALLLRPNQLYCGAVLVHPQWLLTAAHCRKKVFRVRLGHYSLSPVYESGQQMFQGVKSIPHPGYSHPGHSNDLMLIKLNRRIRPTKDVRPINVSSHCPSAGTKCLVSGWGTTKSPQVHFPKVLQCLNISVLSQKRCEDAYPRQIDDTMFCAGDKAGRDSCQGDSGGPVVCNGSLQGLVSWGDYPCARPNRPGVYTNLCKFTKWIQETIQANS
FXIIa inh 1536 = human FXIIa protease inhibitors, primary screen, biochemical, 1536-well; Coagulation factor XII (Homo sapiens), P00748; 220,000 tested, 0.3% active; inhibition, % at 5 µM; purified FXIIa, Boc-QGR-AMC fluorogenic substrate, 2 h; AID 800, 2007; in the data active = inhibition above about 40%;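 note: 0% = enzyme with no compound and 100% = blank without enzyme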
* = called active by the depositor; i = inactive; nt = not tested or not shown. The list is not random: actives were taken first. Their share in the collection is about 1.4%.

SMILES	FXIa inh 1536	m-calpain inh	Thrombin inh	KLK5 inh	FXIIa inh 1536
CC(=O)c1ccc(N2CCN(C(=O)/C=C/c3ccc(S(=O)(=O)N4CCOCC4)cc3)CC2)cc1	-5	5	-6	-2	nt
COCC(=O)n1nc(-c2ccc(Cl)cc2)nc1NCc1ccc(F)cc1	1	-26	51*	-9	12
COc1ccccc1C(=O)O/N=C(/C)c1ccc(N2C(=O)C3CCCCC3C2=O)cc1 (stereo unspecified)	-7	54*	-4	5	-7
CC1CCCCN1Cc1cnc(Cl)s1 (stereo unspecified)	-17	59*	13	-22	-6
COc1ccc(-c2nnc(NC(=O)Cc3ccccc3)s2)c(OC)c1	-12	0	0	52*	6
COCCn1c(SCc2ccccc2F)nc2ccccc2c1=O	5	51*	-1	3	5
Cc1cccc(OCC(=O)Nc2ccc(N3CCN(C(=O)c4ccccc4)CC3)cc2)c1	2	22	0	-3	-12
O=C(NCc1ccccn1)c1cn(-c2ccccc2)nc1-c1ccc(Cl)cc1	-9	15	58*	21	-4
COc1ccc(NC(=O)c2ccccc2SC)cc1	4	90*	nt	3	9
Cc1nc(-c2ccccc2)sc1C1(C)CC(c2cccc([N+](=O)[O-])c2)=NO1 (stereo unspecified)	0	5	-1	-1	7
CC1CC1C(=O)OCC(=O)Nc1ccc2[nH]c(=O)[nH]c2c1 (stereo unspecified)	12	-33	12	7	21
CC(=O)NN1C(=O)/C(=C\c2ccc(O)cc2)SC1=S	2	-26	-4	3	14
CC1CCCCN1Cc1ccc(N(C)C)cc1 (stereo unspecified)	4	13	1	5	13
COC(=O)c1ccccc1NC(=O)Nc1cc(C)ccn1	31	13	32	23	41*
Cc1ccc(NC(=O)c2cccs2)cc1	-3	-6	-1	-5	10
O=C(Nc1cccc([N+](=O)[O-])c1)c1cccc(C(=O)Nc2cccc([N+](=O)[O-])c2)c1	-1	56*	1	-21	9
O=C(Nc1cccc(C(F)(F)F)c1)C(SCCO)c1ccccc1 (stereo unspecified)	4	4	-3	-11	1
CC1=Nc2ccccc2N=C(NC(=O)CN2CCN(c3ccccc3)CC2)C1c1ccccc1 (stereo unspecified)	-1	57*	-6	nt	5
CC(O)C1CCC2C3CC[C@H]4CC(O)CCC4(C)C3CC3(OCCO3)C12C (stereo partly specified)	10	7	17	138*	27
O=C(CN1C(=O)COc2ccc(S(=O)(=O)N3CCOCC3)cc21)NCc1ccco1	2	-22	-3	4	5
O=C(Nc1cnn(Cc2ccc(F)cc2)c1)C(c1ccccc1)c1ccccc1	0	53*	-3	-14	-1
Cc1ccc(Cl)cc1N(Cc1ccc(C(=O)NCc2cccnc2)cc1)S(=O)(=O)c1ccccc1	4	52*	1	-6	14
O=C(Nc1ccc(SC(F)F)cc1)c1ccccc1F	39	24	35	43*	24
Cc1ccc(NC2=NCC(=O)N2C2CCCC2)c(C)c1	12	25	22	112*	26
COc1cccc(NC(C(=O)Nc2cccc(C(C)=O)c2)c2ccccc2)c1 (stereo unspecified)	-5	12	3	9	54*
SMILES	FXIa inh 1536	m-calpain inh	Thrombin inh	KLK5 inh	FXIIa inh 1536
O=C(C1CC1)N1CCc2cc(Br)cc(S(=O)(=O)N3CCN(c4ccccn4)CC3)c21	-8	45	-6	-6	3
C#CCNc1cc(C)nc2ncnn12	7	12	104*	39	15
OCC(CO)(CO)N=Cc1c(O)ccc2ccccc12	-1	-73	-10	-22	15
COc1cccc(NC(=O)Nc2cccnc2)c1	11	13	8	71*	40*
COc1ccc(C(=S)N2CCN(c3cccc(Cl)c3)CC2)cc1	5	12	-1	1	13
CCCc1nc2n[nH]c(N)c2c2c1CCCC2	15	-17	0	-31	16
N#C/C(=N\O)c1nc2ccccc2s1	30	19	35	43*	26
Cc1nnc2c(-c3ccccc3)nc3ccccc3n12	3	-14	45*	-11	13
CCc1ccc(NC2CC(=O)N(c3ccc(OC)cc3OC)C2=O)cc1 (stereo unspecified)	-18	13	43*	-21	-4
CCCN1C=CC(=CC=C(C#N)C#N)C=C1	20	18	4	67*	22
O=C(CCCCCCN1C(=O)c2ccccc2C1=O)N1CCC(c2ccccc2)C1 (stereo unspecified)	-1	53*	-6	-13	9
CCn1c(CSc2nnc(-c3ccncc3)n2C)nc2cc(C(=O)O)ccc21	-3	6	-2	-1	5
C=CCOc1ccc(/C(O)=C2\C(=O)C(=O)N(CCCOC)C2c2ccncc2)cc1 (stereo unspecified)	13	12	41*	31	22
CSc1cccc(NC(=O)CSc2ccc(Cl)cc2)c1	0	51*	-1	-1	13
CC(C)(C)C(=O)O/N=C(\N)c1ccc(-c2csnn2)cc1	4	-6	6	-2	10
COc1cccc2cc(C(=O)N3CCN(C45CC6CC(CC(C6)C4)C5)CC3)c(=O)oc12	12	-64	19	65*	18
CC(Sc1nc2ccccc2s1)C(=O)c1c(N)n(C)c(=O)n(C)c1=O (stereo unspecified)	-6	2	-2	-5	3
Cc1ccc(NCC(=O)N=Nc2c(O)[nH]c3ccc([N+](=O)[O-])cc23)cc1	2	7	-6	-1	3
O=C(Cn1nc(-c2ccccc2)ccc1=O)NCC1CCCO1 (stereo unspecified)	0	-11	2	-10	6
Cc1ccc(CN(C)CC(=O)Nc2ccc3c(c2)CCC3)cc1	30	34	2	47*	31
Cc1cccc(C(=O)NNC2=CC(=O)CC(C)(C)C2)c1O	4	-14	2	2	9
C=CCN1C(=O)/C(=C/c2ccc(OC(C)=O)c(OCC)c2[N+](=O)[O-])SC1=S	-1	7	-4	14	5
N#Cc1cnn(Cc2ccc(Cl)cc2)c1N	36	15	0	9	58*
O=C(c1ccc(S(=O)(=O)Nc2ccc(F)cc2)cc1)N1CCN(c2ccccn2)CC1	-2	21	3	-8	6
CCN(CC)C(=O)CNC(=S)N(CCCN1CCOCC1)Cc1cccs1	-2	10	-11	-4	8

From PubChem BioAssay
